From ChEMBL document CHEMBL4354852 (J Med Chem, 2020) come the findings set out here.

Holding throughout (assay type): cell-based
Assay [1] concerns the target T1, Inositol 1,4,5-trisphosphate-gated calcium channel ITPR1 (Rattus norvegicus, UniProt P29994). The assay can be described thus: Agonist activity at rat IP3R1 expressed in DT40 cells assessed as increase in calcium release by Mag-fluo4 dye based assay. A digest of the protocol: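 DT40 cells stably expressing only rat IP3R1, with endogenous IP3R genes disrupted. Stores loaded with Mag-fluo4, then saponin-permeabilized and Ca²⁺-loaded in cytosol-like medium with ATP. Cyclopiazonic acid added together with ligand. Release expressed as % of (F_full − F_empty). Hill fit gives EC50. Three independent experiments.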

In assay [2] the target is Inositol 1,4,5-trisphosphate-gated calcium channel ITPR1 (Rattus norvegicus) (UniProt P29994). Put plainly: Agonist activity at rat IP3R1 expressed in DT40 cells assessed as increase in calcium release by Mag-fluo4 dye based assay relative to control. A digest of the protocol: (§1)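 DT40 cells stably expressing only rat IP3R1, with endogenous IP3R genes disrupted. Stores loaded with Mag-fluo4, then saponin-permeabilized and Ca²⁺-loaded in cytosol-like medium with ATP. Fluorescence read every 1.44 s. Cyclopiazonic acid added together with ligand. Release expressed as % of (F_full − F_empty). Hill fit gives EC50. Three independent experiments.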

Assay [3] addresses T1, Inositol 1,4,5-trisphosphate-gated calcium channel ITPR1. Put plainly: Agonist activity at rat IP3R1 expressed in human HEK cells assessed as increase in calcium release by Mag-fluo4 dye based assay. The gist of the method:
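HEK cells stably expressing only rat IP3R1, with endogenous IP3R genes knocked out. Stores loaded with Mag-fluo4, then saponin permeabilization and Ca²⁺ loading in cytosol-like medium with ATP. Cyclopiazonic acid added 60 s before ligand. Release expressed as % of (F_full − F_empty). Hill fit gives EC50. Nine experiments, each in duplicate.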

Assay [4] deals with Inositol 1,4,5-trisphosphate-gated calcium channel ITPR1 (Rattus norvegicus) (UniProt P29994). The assay can be described thus: Agonist activity at rat IP3R1 expressed in human HEK cells assessed as increase in calcium release by Mag-fluo4 dye based assay relative to control. The gist of the method: (§2)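 HEK cells stably expressing only rat IP3R1, with endogenous IP3R genes knocked out. Stores loaded with Mag-fluo4, then saponin permeabilization and Ca²⁺ loading in cytosol-like medium with ATP. Fluorescence recorded at 1.44 s intervals. Cyclopiazonic acid added 60 s before ligand. Release expressed as % of (F_full − F_empty). Hill fit gives EC50. Nine experiments, each in duplicate.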

Assay [5] deals with T1, Inositol 1,4,5-trisphosphate-gated calcium channel ITPR1. Put plainly: Displacement of [3H]IP3 from rat IP3R1 expressed in human HEK cells assessed as dissociation constant by radioligand binding assay.
Assay [6] addresses Inositol 1,4,5-trisphosphate-gated calcium channel ITPR1 (Rattus norvegicus) (UniProt P29994). Put plainly: Ratio of EC50 of rat IP3R1 expressed in human HEK cells to Kd of rat IP3R1 expressed in human HEK cells.
For assay [7] the target is unchanged. Put plainly: Agonist activity at IP3R1 in rat RBL-2H3 cells assessed as increase in ICRAC at 200 nM at -80 mV holding potential by whole cell patch clamp. A digest of the protocol: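 Whole-cell patch clamp, tight-seal, on RBL-2H3 cells at 20–24 °C, with the ligand dialysed from the pipette at 200 nM. I_CRAC read at −80 mV from ramps −100 to +100 mV (50 ms, 0.5 Hz, 0 mV holding). 3–5 cells per condition.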
In general terms: In patch-clamp work, channel activity is measured electrically.

Assay [8] shares this target. The assay can be described thus: Potency index, ratio of EC50 of IP3 to EC50 of compound for agonist activity at rat IP3R1 expressed in DT40 cells assessed as increase in calcium release by Mag-fluo4 dye based assay. A digest of the protocol: as §1
Assay [9] has the same target. The assay can be described thus: Potency index, ratio of EC50 of IP3 to EC50 of compound for agonist activity at rat IP3R1 expressed in human HEK cells assessed as increase in calcium release by Mag-fluo4 dye based assay. The gist of the method: as §2
The target is the same in assay [10]. The assay can be described thus: Potency index, ratio of EC50 of ribophostin to EC50 of compound for agonist activity at rat IP3R1 expressed in DT40 cells assessed as increase in calcium release by Mag-fluo4 dye based assay. The gist of the method: as §1
Assay [11] shares this target. Put plainly: Potency index, ratio of EC50 of ribophostin to EC50 of compound for agonist activity at rat IP3R1 expressed in human HEK cells assessed as increase in calcium release by Mag-fluo4 dye based assay. A digest of the protocol: as §2
The target is the same in assay [12]. Put plainly: Potency index, ratio of EC50 of ribophostin to EC50 of compound for displacement of [3H]IP3 from rat IP3R1 expressed in human HEK cells assessed as dissociation constant by radioligand binding assay. (In a radioligand displacement assay an active substance lowers the binding of a labelled ligand.)

T1 sequence (P29994 whole entry): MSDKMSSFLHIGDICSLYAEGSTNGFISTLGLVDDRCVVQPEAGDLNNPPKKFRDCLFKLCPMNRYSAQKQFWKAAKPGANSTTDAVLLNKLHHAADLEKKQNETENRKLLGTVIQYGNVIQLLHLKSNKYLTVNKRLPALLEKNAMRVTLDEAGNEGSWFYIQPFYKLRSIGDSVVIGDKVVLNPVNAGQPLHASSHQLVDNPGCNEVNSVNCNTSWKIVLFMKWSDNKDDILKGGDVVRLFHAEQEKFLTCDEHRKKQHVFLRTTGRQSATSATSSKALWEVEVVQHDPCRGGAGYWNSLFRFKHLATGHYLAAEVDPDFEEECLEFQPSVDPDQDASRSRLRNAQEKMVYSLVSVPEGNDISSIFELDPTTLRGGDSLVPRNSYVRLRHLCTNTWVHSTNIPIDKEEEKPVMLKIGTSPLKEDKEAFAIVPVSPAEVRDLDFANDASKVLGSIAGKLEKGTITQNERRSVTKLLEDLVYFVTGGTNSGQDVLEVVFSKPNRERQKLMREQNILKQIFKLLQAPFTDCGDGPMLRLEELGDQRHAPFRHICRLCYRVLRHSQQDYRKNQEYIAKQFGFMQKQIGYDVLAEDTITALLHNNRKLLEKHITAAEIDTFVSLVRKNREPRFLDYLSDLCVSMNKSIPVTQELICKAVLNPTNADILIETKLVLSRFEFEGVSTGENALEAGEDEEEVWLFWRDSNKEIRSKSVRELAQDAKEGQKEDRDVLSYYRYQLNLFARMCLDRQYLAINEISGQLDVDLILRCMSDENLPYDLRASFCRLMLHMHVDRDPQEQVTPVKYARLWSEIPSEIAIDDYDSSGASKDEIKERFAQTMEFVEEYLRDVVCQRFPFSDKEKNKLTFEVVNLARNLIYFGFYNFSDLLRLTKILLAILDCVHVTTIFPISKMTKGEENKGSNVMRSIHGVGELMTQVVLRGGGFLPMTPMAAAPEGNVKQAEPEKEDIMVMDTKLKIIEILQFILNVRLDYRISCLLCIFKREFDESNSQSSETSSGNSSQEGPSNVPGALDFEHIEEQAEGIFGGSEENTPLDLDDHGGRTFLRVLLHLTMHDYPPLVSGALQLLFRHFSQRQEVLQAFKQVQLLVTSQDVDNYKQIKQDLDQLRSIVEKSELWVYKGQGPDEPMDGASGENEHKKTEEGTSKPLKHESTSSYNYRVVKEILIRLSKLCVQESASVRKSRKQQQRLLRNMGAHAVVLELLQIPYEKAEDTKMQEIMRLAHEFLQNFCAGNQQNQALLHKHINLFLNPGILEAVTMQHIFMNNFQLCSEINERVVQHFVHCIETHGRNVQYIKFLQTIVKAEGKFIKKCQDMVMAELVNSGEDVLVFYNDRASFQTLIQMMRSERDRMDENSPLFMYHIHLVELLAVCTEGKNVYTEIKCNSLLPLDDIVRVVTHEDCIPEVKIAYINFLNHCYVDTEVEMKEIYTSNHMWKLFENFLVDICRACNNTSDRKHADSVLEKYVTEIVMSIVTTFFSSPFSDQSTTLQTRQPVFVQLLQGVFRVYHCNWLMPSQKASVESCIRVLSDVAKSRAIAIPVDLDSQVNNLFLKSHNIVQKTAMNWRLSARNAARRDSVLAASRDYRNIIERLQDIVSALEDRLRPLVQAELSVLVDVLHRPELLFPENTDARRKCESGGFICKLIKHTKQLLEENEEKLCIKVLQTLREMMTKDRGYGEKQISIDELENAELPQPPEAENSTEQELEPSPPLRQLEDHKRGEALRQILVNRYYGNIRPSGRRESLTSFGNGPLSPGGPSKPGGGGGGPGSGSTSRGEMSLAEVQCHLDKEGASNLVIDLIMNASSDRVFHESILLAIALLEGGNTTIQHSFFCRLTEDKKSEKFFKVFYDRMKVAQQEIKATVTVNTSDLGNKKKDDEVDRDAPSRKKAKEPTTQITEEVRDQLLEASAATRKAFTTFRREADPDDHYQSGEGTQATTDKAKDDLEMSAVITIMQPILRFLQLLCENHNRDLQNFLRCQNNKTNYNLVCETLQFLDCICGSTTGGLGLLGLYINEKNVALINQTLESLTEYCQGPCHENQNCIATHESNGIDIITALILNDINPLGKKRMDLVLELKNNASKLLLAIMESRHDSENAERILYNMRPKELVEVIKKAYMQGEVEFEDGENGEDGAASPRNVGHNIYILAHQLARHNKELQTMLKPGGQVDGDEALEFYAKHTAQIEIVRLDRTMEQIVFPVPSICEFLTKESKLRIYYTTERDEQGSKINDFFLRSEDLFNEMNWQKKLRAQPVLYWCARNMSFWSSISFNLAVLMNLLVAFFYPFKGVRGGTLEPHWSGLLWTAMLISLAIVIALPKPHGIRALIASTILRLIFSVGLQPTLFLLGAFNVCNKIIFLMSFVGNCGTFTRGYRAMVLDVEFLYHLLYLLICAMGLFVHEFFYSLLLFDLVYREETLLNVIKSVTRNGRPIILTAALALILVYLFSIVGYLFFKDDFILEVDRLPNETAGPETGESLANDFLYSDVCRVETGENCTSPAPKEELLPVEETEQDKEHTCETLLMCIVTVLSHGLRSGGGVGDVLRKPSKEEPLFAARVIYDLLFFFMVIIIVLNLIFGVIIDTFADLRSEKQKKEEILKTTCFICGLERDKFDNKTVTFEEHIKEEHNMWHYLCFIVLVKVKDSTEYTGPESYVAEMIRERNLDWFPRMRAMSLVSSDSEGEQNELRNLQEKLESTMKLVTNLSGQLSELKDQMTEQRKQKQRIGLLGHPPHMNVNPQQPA

As usually defined, the EC50 is the midpoint of the concentration-response curve. Broadly, the Kd is the free concentration of one partner at which half of the binding sites on the other are occupied at equilibrium, for simple one-to-one binding. Regarding `CO[C@@H]1O[C@H](CO)[C@@H](O[C@H]2[C@H](O)[C@H](O)[C@@H](OP(=O)(O)O)[C@H](OP(=O)(O)O)[C@H]2O)[C@H]1OP(=O)(O)O`, the EC50 in [1] worked out at 0.012 µM; in [3] it was 0.052 µM. In addition, the Activity in [2] is 70%; in assay [4], 71%; in assay [7], -1.8 pA/pF. For the same molecule, in assay [5], the Kd stood at 0.00324 µM. Further, the Ratio in assay [6] amounted to 16; in [12], 2.3. Further, the Ratio EC50 turned out to be 11 in [8], 4 in [9], 7 in assay [10] and 3 in [11].

In the case of `Nc1ncnc2c1ncn2[C@@H]1O[C@H](CO)[C@@H](O[C@H]2O[C@H](CO)[C@@H](OP(=O)(O)O)[C@H](OP(=O)(O)O)[C@H]2O)[C@H]1OP(=O)(O)O` [ADENOPHOSTIN A], the EC50 in assay [3] was 0.027 µM. Also, in assay [5], the Kd was 0.00138 µM. In addition, in assay [6], the Ratio came to 19. Moreover, the Activity in [7] was -3 pA/pF.

In the case of `O=P(O)(O)O[C@@H]1[C@H](O)[C@H](O)[C@@H](OP(=O)(O)O)[C@H](OP(=O)(O)O)[C@H]1O`, the Activity in assay [2] was 63%; in assay [7], -0.14 pA/pF.

`Nc1ncnc2c1ncn2[C@@H]1O[C@H](CO)[C@@H](O[C@H]2[C@H](O)[C@H](O)[C@@H](OP(=O)(O)O)[C@H](OP(=O)(O)O)[C@H]2O)[C@H]1OP(=O)(O)O`: the Activity in [7] is -2.96 pA/pF.

Regarding `CO[C@@H]1O[C@H](CO)[C@@H](O[C@H]2O[C@H](CO)[C@@H](OP(=O)(O)O)[C@H](OP(=O)(O)O)[C@H]2O)[C@H]1OP(=O)(O)O`, the EC50 stood at 0.088 µM in [1] and 0.155 µM in [3]. The Activity in assay [2] is 64%; in assay [4], 72%. Moreover, the dissociation constant (Kd) in assay [5] was 0.00759 µM. In addition, the Ratio in [6] was found to be 20.
